In ChEMBL document CHEMBL1152128, “Catalytic site-selective synthesis and evaluation of a series of erythromycin analogs” (2008):
≈ marks a conversion by molar mass, not a printed value.

Assays:
Enterococcus faecalis = test: Antibacterial activity against Enterococcus faecalis ATCC 29212; type: functional
Outline: (§1)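 Broth microdilution MIC in Mueller Hinton II broth, 384-well format, quadruplicate wells. The compound is serially diluted two-fold from DMSO stocks, with final concentrations half of 64 to 0.0625 µg/mL. The inoculum is a 0.5 McFarland culture diluted 100-fold, mixed 1:1 with compound to 20 µL per well. Plates are incubated 24 h at 35 °C. MIC is the lowest concentration with no visible growth; OD620 is also read.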

Staphylococcus aureus = test: Antibacterial activity against Staphylococcus aureus ATCC 29213; type: functional; outline: as §1

Row | MIC (Enterococcus faecalis) | MIC (Staphylococcus aureus) | Structure (SMILES)
1 | > 32 mg/L | 32 mg/L (≈ 33.8 µM) | CC[C@H]1OC(=O)[C@H](C)[C@@H](O[C@H]2C[C@@](C)(OC)[C@@H](O)[C@H](C)O2)[C@H](C)[C@@H](O[C@@H]2O[C@H](C)C[C@H](N(C)C)[C@H]2OC(C)=O)[C@@](C)(O)C[C@@H](C)C(=O)[C@H](C)[C@@H](OC(=O)CCNC(=O)OC(C)(C)C)[C@@]1(C)O
2 | 32 mg/L (≈ 37.2 µM) | 32 mg/L (≈ 37.2 µM) | CCCCCCCC(=O)O[C@@H]1[C@@H](C)C(=O)[C@H](C)C[C@](C)(O)[C@H](O[C@@H]2O[C@H](C)C[C@H](N(C)C)[C@H]2O)[C@@H](C)[C@H](O[C@H]2C[C@@](C)(OC)[C@@H](O)[C@H](C)O2)[C@@H](C)C(=O)O[C@H](CC)[C@]1(C)O
3 | > 32 mg/L | > 32 mg/L | CC[C@H]1OC(=O)[C@H](C)[C@@H](O[C@H]2C[C@@](C)(OC)[C@@H](O)[C@H](C)O2)[C@H](C)[C@@H](O[C@@H]2O[C@H](C)C[C@H](N(C)C)[C@H]2OC(=O)CCNC(=O)OC(C)(C)C)[C@@](C)(O)C[C@@H](C)C(=O)[C@H](C)[C@@H](OC(=O)CCNC(=O)OC(C)(C)C)[C@@]1(C)O
4 | > 32 mg/L | > 32 mg/L | CCCCCCCC(=O)O[C@H]1[C@H](O[C@@H]2[C@@H](C)[C@H](O[C@H]3C[C@@](C)(OC)[C@@H](O)[C@H](C)O3)[C@@H](C)C(=O)O[C@H](CC)[C@](C)(O)[C@H](OC(=O)CCCCCCC)[C@@H](C)C(=O)[C@H](C)C[C@]2(C)O)O[C@H](C)C[C@@H]1N(C)C
5 | 32 mg/L (≈ 39.2 µM) | 16 mg/L (≈ 19.6 µM) | C=CCCC(=O)O[C@@H]1[C@@H](C)C(=O)[C@H](C)C[C@](C)(O)[C@H](O[C@@H]2O[C@H](C)C[C@H](N(C)C)[C@H]2O)[C@@H](C)[C@H](O[C@H]2C[C@@](C)(OC)[C@@H](O)[C@H](C)O2)[C@@H](C)C(=O)O[C@H](CC)[C@]1(C)O

The next lines start with the compound.

Row | Structure (SMILES) | MIC (Enterococcus faecalis) | MIC (Staphylococcus aureus)
6 | C=CCCC(=O)O[C@H]1[C@H](O[C@@H]2[C@@H](C)[C@H](O[C@H]3C[C@@](C)(OC)[C@@H](O)[C@H](C)O3)[C@@H](C)C(=O)O[C@H](CC)[C@](C)(O)[C@H](OC(=O)CCC=C)[C@@H](C)C(=O)[C@H](C)C[C@]2(C)O)O[C@H](C)C[C@@H]1N(C)C | > 32 mg/L | 32 mg/L (≈ 35.6 µM)
7 | CC[C@H]1OC(=O)[C@H](C)[C@@H](O[C@H]2C[C@@](C)(OC)[C@@H](O)[C@H](C)O2)[C@H](C)[C@@H](O[C@@H]2O[C@H](C)C[C@H](N(C)C)[C@H]2O)[C@](C)(O)C[C@@H](C)C(=O)[C@H](C)[C@@H](O)[C@]1(C)O [ERYTHROMYCIN] | 2 mg/L (≈ 2.73 µM) | 1 mg/L (≈ 1.36 µM)
8 | CC[C@H]1OC(=O)[C@H](C)[C@@H](O[C@H]2C[C@@](C)(OC)[C@@H](O)[C@H](C)O2)[C@H](C)[C@@H](O[C@@H]2O[C@H](C)C[C@H](N(C)C)[C@H]2O)[C@@](C)(O)C[C@@H](C)C(=O)[C@H](C)[C@@H](OC(=O)CCNC(=O)OC(C)(C)C)[C@@]1(C)O | > 32 mg/L | 32 mg/L (≈ 35.4 µM)
9 | CCC(=O)O[C@@H]1[C@@H](C)C(=O)[C@H](C)C[C@](C)(O)[C@H](O[C@@H]2O[C@H](C)C[C@H](N(C)C)[C@H]2O)[C@@H](C)[C@H](O[C@H]2C[C@@](C)(OC)[C@@H](O)[C@H](C)O2)[C@@H](C)C(=O)O[C@H](CC)[C@]1(C)O | 32 mg/L (≈ 40.5 µM) | 16 mg/L (≈ 20.3 µM)
10 | CCC(=O)O[C@H]1[C@H](O[C@@H]2[C@@H](C)[C@H](O[C@H]3C[C@@](C)(OC)[C@@H](O)[C@H](C)O3)[C@@H](C)C(=O)O[C@H](CC)[C@](C)(O)[C@H](OC(=O)CC)[C@@H](C)C(=O)[C@H](C)C[C@]2(C)O)O[C@H](C)C[C@@H]1N(C)C | 32 mg/L (≈ 37.8 µM) | 32 mg/L (≈ 37.8 µM)
11 | CCC(=O)O[C@H]1[C@H](O[C@@H]2[C@@H](C)[C@H](O[C@H]3C[C@@](C)(OC)[C@@H](OP(=O)(Oc4ccccc4)Oc4ccccc4)[C@H](C)O3)[C@@H](C)C(=O)O[C@H](CC)[C@](C)(O)[C@H](OC(=O)CC)[C@@H](C)C(=O)[C@H](C)C[C@]2(C)O)O[C@H](C)C[C@@H]1N(C)C | > 32 mg/L | > 32 mg/L
12 | CCCCCCCC(=O)O[C@H]1[C@H](O[C@@H]2[C@@H](C)[C@H](O[C@H]3C[C@@](C)(OC)[C@@H](OP(=O)(Oc4ccccc4)Oc4ccccc4)[C@H](C)O3)[C@@H](C)C(=O)O[C@H](CC)[C@](C)(O)[C@H](OC(=O)CCCCCCC)[C@@H](C)C(=O)[C@H](C)C[C@]2(C)O)O[C@H](C)C[C@@H]1N(C)C | > 32 mg/L | > 32 mg/L
13 | CCCCCCCC(=O)O[C@@H]1[C@@H](C)C(=O)[C@H](C)C[C@](C)(O)[C@H](O[C@@H]2O[C@H](C)C[C@H](N(C)C)[C@H]2O)[C@@H](C)[C@H](O[C@H]2C[C@@](C)(OC)[C@@H](OC(=O)CCCCCCC)[C@H](C)O2)[C@@H](C)C(=O)O[C@H](CC)[C@]1(C)O | > 32 mg/L | > 32 mg/L
14 | CC[C@H]1OC(=O)[C@H](C)[C@@H](O[C@H]2C[C@@](C)(OC)[C@@H](OP(=O)(Oc3ccccc3)Oc3ccccc3)[C@H](C)O2)[C@H](C)[C@@H](O[C@@H]2O[C@H](C)C[C@H](N(C)C)[C@H]2OC(C)=O)[C@@](C)(O)C[C@@H](C)C(=O)[C@H](C)[C@@H](OC(=O)CCNC(=O)OC(C)(C)C)[C@@]1(C)O | > 32 mg/L | > 32 mg/L
15 | C=CCCC(=O)O[C@H]1[C@H](O[C@@H]2[C@@H](C)[C@H](O[C@H]3C[C@@](C)(OC)[C@@H](OP(=O)(Oc4ccccc4)Oc4ccccc4)[C@H](C)O3)[C@@H](C)C(=O)O[C@H](CC)[C@](C)(O)[C@H](OC(=O)CCC=C)[C@@H](C)C(=O)[C@H](C)C[C@]2(C)O)O[C@H](C)C[C@@H]1N(C)C | > 32 mg/L | > 32 mg/L
